# Test results: ChEMBL document CHEMBL1124417, “Synthesis and hypertensive activity of neuropeptide Y fragments and analogues with modified N- or C-termini or D-substitutions” (1989)
# Experiments:
# Rattus norvegicus [1] = assay: Hypertensive potency in conscious rats after intra arterial administration.; format: functional
# Procedure, shortened: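 Male Sprague-Dawley rats (240-280 g), conscious; catheters placed under pentobarbital anaesthesia (40 mg/kg) with ≥2 h recovery. Peptides in saline given intraarterially as 100-µL bolus. ΔMAP = posttreatment minus mean pretreatment saline zero values (n = 4).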
# Rattus norvegicus [2] = assay: Mean arterial pressure was measured in conscious rats after intra arterial administration at 400 ug/kg dosage.; format: functional, Artery
# Procedure, shortened: (§1)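 Conscious male Sprague-Dawley rats (240-280 g), catheterised under pentobarbital (40 mg/kg), ≥2 h recovery. Saline peptide solutions as intraarterial 100-µL bolus. MAP via pressure transducer, computed as [[…] + diastolic]. ΔMAP = value at 1 min minus mean pretreatment saline zero values (n = 4). Means ± SEM, n ≥ 3.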
# Rattus norvegicus [3] = assay: Mean arterial pressure was measured in conscious rats after intra arterial administration at 40 ug/kg dosage.; format: functional, Artery; procedure, shortened: as §1
# [4] = Relative potency measured as ratio of ED50 of NPY to ED50 of analogue; format: functional
Compound,ED50 (Rattus norvegicus [1]) [mg/kg],Delta MAP (Rattus norvegicus [2]),Delta MAP (Rattus norvegicus [3]),Ratio [4]
H-YPSKPDNPGEDAPA-OH,> 0.4,<5,<5,–
CC[C@H](C)[C@H](NC(=O)[C@H](Cc1ccc(O)cc1)NC(=O)[C@@H](N)Cc1c[nH]cn1)C(=O)N[C@@H](CC(N)=O)C(=O)N[C@@H](CC(C)C)C(=O)N[C@H](C(=O)N[C@H](C(=O)N[C@@H](CCCN=C(N)N)C(=O)N[C@@H](CCC(N)=O)C(=O)N[C@@H](CCCN=C(N)N)C(=O)N[C@@H](Cc1ccc(O)cc1)C(N)=O)[C@@H](C)O)[C@@H](C)CC,> 0.4,7,<5,–
CC[C@H](C)[C@H](NC(=O)[C@H](Cc1ccc(O)cc1)NC(=O)[C@H](Cc1c[nH]cn1)NC(=O)[C@H](CCCN=C(N)N)NC(=O)[C@H](CC(C)C)NC(=O)[C@H](C)NC(=O)[C@H](CO)NC(=O)[C@H](Cc1ccc(O)cc1)NC(=O)[C@H](Cc1ccc(O)cc1)NC(=O)[C@H](CCCN=C(N)N)NC(=O)[C@H](C)NC(=O)[C@H](CC(C)C)NC(=O)[C@H](CC(=O)O)NC(=O)[C@H](CCC(=O)O)NC(=O)[C@H](C)NC(=O)[C@@H]1CCCN1C(=O)[C@H](C)NC(=O)[C@H](CC(=O)O)NC(=O)[C@H](CCC(=O)O)NC(=O)[C@H](C)NC(=O)[C@@H]1CCCN1C(=O)[C@H](CC(N)=O)NC(=O)[C@H](CC(=O)O)NC(=O)[C@@H]1CCCN1C(=O)[C@H](CCCCN)NC(=O)[C@H](CO)NC(=O)[C@@H]1CCCN1C(=O)[C@@H](N)Cc1ccc(O)cc1)C(=O)N[C@@H](CC(N)=O)C(=O)N[C@@H](CC(C)C)C(=O)N[C@H](C(=O)N[C@H](C(=O)N[C@@H](CCCN=C(N)N)C(=O)N[C@@H](CCC(N)=O)C(=O)N[C@@H](CCCN=C(N)N)C(=O)O)[C@@H](C)O)[C@@H](C)CC,–,–,–,0.7
